CHRM4 PAM: human M4 muscarinic receptor positive allosteric modulators, primary screen, CHO-K1 cells, Fluo-8 calcium fluorescence. Muscarinic acetylcholine receptor M4 (Homo sapiens), P08173. CHO-K1 hM4/Gqi5, ACh EC20; 0% = ACh EC20, 100% = maximal ACh. activation, % at 3 µM. 360,000 tested, 0.4% active. AID 624126, 2012;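 active means activation above its plate's cutoff, the mean activation of sample wells plus 3 SD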
Target sequence (P08173 whole entry, looked up): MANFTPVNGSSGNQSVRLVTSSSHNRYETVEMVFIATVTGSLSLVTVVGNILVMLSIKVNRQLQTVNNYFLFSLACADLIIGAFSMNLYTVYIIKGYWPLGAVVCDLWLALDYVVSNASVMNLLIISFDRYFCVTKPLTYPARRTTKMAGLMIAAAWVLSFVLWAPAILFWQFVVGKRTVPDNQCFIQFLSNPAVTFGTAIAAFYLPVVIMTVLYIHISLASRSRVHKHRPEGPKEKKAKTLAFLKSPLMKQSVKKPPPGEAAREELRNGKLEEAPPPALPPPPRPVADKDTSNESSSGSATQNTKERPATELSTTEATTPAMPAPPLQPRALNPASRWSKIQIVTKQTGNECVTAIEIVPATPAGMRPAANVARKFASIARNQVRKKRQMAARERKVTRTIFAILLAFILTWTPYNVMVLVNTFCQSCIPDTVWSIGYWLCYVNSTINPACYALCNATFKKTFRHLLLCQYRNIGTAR
CHRM5 PAM: human M5 muscarinic receptor positive allosteric modulators, primary screen, CHO-K1 cells, Fluo-8 calcium fluorescence; CHO-K1 hM5, ACh EC20 PAM; 0% = ACh EC20, 100% = ACh EC100; AID 624038, 2012; Muscarinic acetylcholine receptor M5 (Homo sapiens), P08912; activation, % at 3 µM; 360,000 tested, 0.3% active;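 active means activation above the run cutoff, the mean activation of all test compounds plus 3 SD, cut at about 18% in these data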
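Probe or stimulus: acetylcholine, EC20 level; Assay system: human M5 receptor in CHO-K1 cells; Schedule: compound preincubation 140 s before EC20 acetylcholine addition; Technique: intracellular calcium via Fluo-8 fluorescence; Dosing: single-point, 3 µM nominal; Read-out basis: percent activation from peak-over-basal fluorescence ratio, scaled EC20-to-EC100 acetylcholine; Repeats: one well per compound, no replicates.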
CHRM5 antagonist: human M5 muscarinic receptor antagonists, primary screen, CHO cells, Fluo-8 calcium fluorescence; Muscarinic acetylcholine receptor M5 (Homo sapiens), P08912; CHO-hM5 cells, ACh EC80; inhibition, % at 3 µM; 360,000 tested, 0.59% active; AID 624040, 2012;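 active means inhibition above a per-plate cutoff, the mean of that plate's test compounds plus 3 SD, cut at about 27% in these data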;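 further: 0% = acetylcholine EC80 with DMSO and 100% = DMSO without agonist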
CHRM4 antagonist: human M4 muscarinic receptor antagonists, primary screen, CHO cells, Fluo-8 calcium fluorescence; CHO-hM4 cells, ACh EC80; inhibition, % at 3 µM; 360,000 tested, 0.73% active; AID 624125, 2012;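 active means inhibition above its plate's cutoff, the mean inhibition of sample wells plus 3 SD, cut at about 27% in these data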;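 further: 0% = acetylcholine EC80 with DMSO and 100% = DMSO without agonist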
CHRM5 agonist: human M5 muscarinic receptor agonists, primary screen, CHO-K1 cells, Fluo-8 calcium fluorescence | CHO-K1 hM5 cells; 0% DMSO wells, 100% maximal acetylcholine response | Muscarinic acetylcholine receptor M5 (Homo sapiens), P08912 | activation, % at 3 µM | 360,000 tested, 0.19% active;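 active means activation above the run's mean over test compounds plus 3 SD, cut at about 23% in these data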;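 further: signal is peak over basal fluorescence ratio across the kinetic read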
CHRM4 agonist: human M4 muscarinic receptor agonists, primary screen, CHO-K1 cells, Fluo-8 calcium fluorescence | Muscarinic acetylcholine receptor M4 (Homo sapiens), P08173 | 360,000 tested, 0.14% active | AID 624127, 2012 | CHO-K1 hM4/Gqi5; vehicle 0%, full acetylcholine response 100% | activation, % at 3 µM;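 active means activation above the run mean over all test wells plus 3 SD, cut at about 32% in these data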;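 further: peak over basal fluorescence ratio per well then scaled between controls; 0% = DMSO wells and 100% = acetylcholine at EC100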
* marks the source's active call; other numbers are inactive results. Sampled rows, rich in hits. Any-hit rate of the full collection: about 1.8%.

SMILES	CHRM4 PAM	CHRM5 PAM	CHRM5 antagonist	CHRM4 antagonist	CHRM5 agonist	CHRM4 agonist
CC(C)C(=O)Nc1cc(=O)[nH]c2ncnn12	19*	1	-3	-11	-2	0
Cc1nn(CC(=O)NCc2ccccc2)c(C)c1[N+](=O)[O-]	2	4	-3	-6	0	0
COc1ccccc1Cc1c(-c2ccco2)nc2ccc(Br)cn12	6	-3	2	8	2	0
CC#CC[N+](C)(C)CCCCCCCCCCCC	-20	-22	13	27*	-11	0
COc1cc2c(cc1OC)CN(CC(=O)NC(=O)NCc1ccccc1)CC2	-2	3	0	-19	-7	3
CCOc1cc(S(=O)(=O)NCc2ccncc2)ccc1Cl	-16	-15	60*	36*	5	23
O=C1NC[C@@H](CCCCN2C[C@H](Cc3ccc(O)cc3)N(CC3CCCCC3)C(=O)C2=O)N(Cc2ccccc2)C1=O	5	-3	0	-11	7	37*
Cc1cccc(CNC(=O)C2CCC(=O)N(Cc3ccccc3F)C2)n1 (centres undefined)	21*	2	-1	-7	-4	1
Cc1c(-c2ccccc2)[n+](=O)c(-c2ccc(Br)cc2)c(C)n1[O-]	-5	3	3	0	1	2
COc1ccccc1CCNC(=O)c1ccc2nc[nH]c2c1	8	-4	2	-16	-4	2
Cc1nc2c(o1)CCc1ccccc1C2N1CCN(C)CC1 (centres undefined)	-9	-43	98*	98*	-10	1
CC(=O)Nc1ccc(NC(=O)C(C)OC(=O)c2ccc3c(c2)OCCO3)cc1 (centres undefined)	32*	4	3	-8	-4	1
Cc1nn(-c2ccc(N3CCOCC3)nn2)c(C)c1CCC(=O)NCc1ccc(F)cc1	-1	-5	18	4	-4	0
COc1ccc(S(=O)(=O)NC(C)C(=O)NCc2ccccn2)cc1Cl (centres undefined)	-1	3	-5	6	-1	2
CCOP(=O)(OCC)C(Cc1ccc(OC)c(OC)c1)N=C(c1ccccc1)c1ccccc1 (centres undefined)	-1	-3	5	-7	0	3
COC(=O)c1c(-c2cccc(OC)c2)csc1N	-4	2	-2	5	0	1
COc1ccc(OCC(=O)NCc2nc(-c3ccccc3)no2)cc1	5	4	1	-3	3	0
CC(C)Cn1c(C23CC4CC(CC(C4)C2)C3)n[nH]c1=S	-14	-30	19	27*	-23	-2
COc1cc(OC)nc(Nc2nc(C(N)Cc3ccc(Cl)cc3)cs2)n1 (centres undefined)	-2	4	4	13	9	20
Cc1ccc(NC(=O)CSc2nnc(-c3ccc(S(=O)(=O)N4CCCC4)cc3)o2)cc1C	5	-3	8	-7	0	1
N#Cc1cc2ccccc2nc1SCc1ccccn1	-13	-17	17	6	18	52*
O=c1nc(SCc2ccccc2Cl)nc(-c2ccc(Cl)cc2)[nH]1	-3	1	-6	-4	2	0
COc1cccc(C(=O)Oc2cc3c4c(c2)C(C)=CC(C)(C)N4C(=O)C3=O)c1	-8	0	46*	24	57*	7

Screens deposited in PubChem by The Scripps Research Institute Molecular Screening Center.
